The text below walks through data of article PMC9250355 (Molecular Biology of the Cell, 2022).

The subject of test [1] is S. pombe strains (pxl1 wild type and pxl1 mutants). In words: Serial dilution growth assay in the presence of LatA. The note with it: low-dose LatA (0.20 μM), 32°C. The format is cell-based. The procedure, abridged:
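Strains were grown in liquid YE at 25°C. Three 10-fold serial dilutions starting at 4 × 10^6 cells/ml were spotted on YE agar containing 0.20 µM LatA or DMSO. Plates were incubated at 32°C for 2–5 d, then colonies were imaged by scanner.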

Test [2] addresses Pxl1 PxxP^6 peptide (residues 177–188), biotin-labeled (S. pombe).

Regarding `C/C1=C/C(=O)O[C@@H]2C[C@@H](CC[C@H](C)/C=C\C=C\CC1)O[C@@](O)([C@@H]1CSC(=O)N1)C2` [LatA, latrunculin A], in test [1], the “sensitivity of pxl1 mutants to LatA” value is given as “no evidence of sensitivity”.

B1: GST-Cdc15C1 (residues 600–end) (domain or fragment)
chain: MRRRQSTSVDDEAPVSLSKTSSSTRLNGLGYHSRNTSIASDIDGVPKKSTLGAPPAAHTSAQMQRMSNSFASQTKQVFGEQRTENSARESLRHSRSNMSRSPSPMLSRRSSTLRPSFERSASSLSVRQSDVVSPAPSTRARGQSVSGQQRPSSSMSLYGEYNKSQPQLSMQRSVSPNPLGPNRRSSSVLQSQKSTSSNTSNRNNGGYSGSRPSSEMGHRYGSMSGRSMRQVSQRSTSRARSPEPTNRNSVQSKNVDPRATFTAEGEPILGYVIALYDYQAQIPEEISFQKGDTLMVLRTQEDGWWDGEIINVPNSKRGLFPSNFVQTV
What is called Kd is the constant that tells how readily two partners part at equilibrium. In the case of B1, the Kd in test [2] is 1900 nM.
